According to ChEMBL document CHEMBL2062448, “A substituted 3,4-dihydropyrimidinone derivative (compound D22) prevents inflammation mediated neurotoxicity; role in microglial activation in BV-2 cells” (Bioorg Med Chem Lett, 2012):
The source made the active and inactive calls. The calls are words filed in the database; no cut-off is given here.

Legend:
[1] = system: BV-2; assay: Antineuroinflammatory activity in […] cells assessed as inhibition of LPS-induced nitric oxide production at 5 to 20 uM treated 30 mins before LPS challenge measured after 24 hrs by Griess reaction; format: functional, cell-based
In short: (§1)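 BV-2 cells at 3 × 10⁴ cells/well in DMEM with 5% FBS at 37 °C, 5% CO₂. Cells were pretreated 30 min, then given LPS 100 ng/ml for 24 h. Supernatant was mixed 1:1 with Griess reagent (1% sulfanilamide, 0.1% naphthylethylenediamine in 5% phosphoric acid). Absorbance at 570 nm was read after 10 min against a sodium nitrite standard.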

[2] = system: BV-2; assay: Antineuroinflammatory activity in […] cells assessed as inhibition of LPS-induced nitric oxide production at 10 uM treated 30 mins before LPS challenge measured after 24 hrs by Griess reaction; format: functional; in short: as §1
[3] = system: N2a; assay: Antineuroinflammatory activity in LPS-stimulated […] cells in conditioned media assessed as inhibition of […] cell death treated 30 mins before LPS challenge measured after 24 hrs by MTT assay; format: functional, cell-based
In short: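 BV-2 cells (DMEM, 5% FBS) pretreated with 5, 10 or 20 µM for 30 min, then LPS 100 ng/ml for 24 h. Conditioned media were transferred to N2a cells (DMEM, 10% FBS) for 24 h, and N2a viability was read by MTT. Mean ± S.E.M. of three independent experiments; one-way ANOVA with Tukey post test.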

[4] = system: MAP kinase p38 (Mus musculus); assay: Inhibition of LPS-induced p38 kinase phosphorylation in mouse BV2 cells after 30 mins by Western blot analysis; conditions: BV-2
[5] = system: BV-2; assay: Antineuroinflammatory activity in […] cells assessed as inhibition of LPS-induced iNOS expression at 5 to 20 uM after 6 hrs by Western blot analysis; format: functional, cell-based
In short: (§2)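 BV-2 cells exposed to LPS 100 ng/ml with or without 5–20 µM for 6 h. Lysates were run on 8–12% SDS-PAGE and transferred to nitrocellulose. Blots were probed 12 h for iNOS or COX-2, then HRP secondary 1 h at room temperature, ECL detection and densitometry. Three independent experiments.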

[6] = system: BV-2; assay: Cytotoxicity against LPS-induced […] cells assessed as cell viability after 24 hrs by MTT assay; format: cell-based; conditions: bv-2, 24 h
In short: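 BV-2 viability measured by MTT after 30 min pretreatment with 5, 10 or 20 µM, followed by LPS 100 ng/ml for 24 h. Mean ± S.E.M. of three independent experiments.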

[7] = system: BV-2; assay: Antineuroinflammatory activity in […] cells assessed as inhibition of LPS-induced TNFalpha production treated 30 mins before LPS challenge measured after 24 hrs by ELISA; format: functional, cell-based
In short: (§3)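 BV-2 cells plated at 1.5 × 10⁶ cells/well and pretreated for 30 min. Cells were then exposed to LPS 100 ng/ml for 24 h. IL-1β and TNF-α in culture medium were quantified by immunoassay kit. Mean ± S.E.M. of three independent experiments.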

[8] = system: BV-2; assay: Antineuroinflammatory activity in […] cells assessed as inhibition of LPS-induced PGE2 production at 5 to 20 uM treated 30 mins before LPS challenge measured after 24 hrs by competitive enzyme immunoassay; format: functional, cell-based
In short: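 BV-2 cells plated at 1.5 × 10⁶ cells/well and pretreated with 5, 10 or 20 µM for 30 min. LPS 100 ng/ml was then added for 24 h. PGE₂ in medium was measured by competitive enzyme immunoassay kit. Mean ± S.E.M. of three independent experiments.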

[9] = system: BV-2; assay: Inhibition of LPS-induced ERK kinase phosphorylation in […] cells after 30 mins by Western blot analysis; format: cell-based
In short: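 BV-2 cells exposed to LPS 100 ng/ml with or without 5–20 µM for 30 min. Lysates were run on 8–12% SDS-PAGE and transferred to nitrocellulose. Blots were probed 12 h for phospho-p38, -JNK or -ERK, then HRP secondary 1 h at room temperature, ECL detection and densitometry.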

[10] = system: N2a; assay: Antineuroinflammatory activity in LPS-stimulated […] cells in conditioned media assessed as inhibition of caspase-3 activation in […] cells treated 30 mins before LPS challenge measured at 5 to 20 uM after 24 hrs by Western blot analysis; format: functional, cell-based
In short: (§4)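 BV-2 cells pretreated with 5, 10 or 20 µM for 30 min, then LPS 100 ng/ml for 24 h. Conditioned media were collected and applied to N2a cells for 24 h. Lysates were run on 8–12% SDS-PAGE and transferred to nitrocellulose. Blots were probed 12 h with primary antibodies (cleaved caspase-3, Bax, Bcl-2), then HRP secondary 1 h at room temperature, ECL detection and densitometry. Mean ± S.E.M. of three independent experiments.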

[11] = system: N2a; assay: Antineuroinflammatory activity in LPS-stimulated […] cells in conditioned media assessed as recovery of Bcl-2 expression in […] cells treated 30 mins before LPS challenge measured at 5 to 20 uM after 24 hrs by Western blot analysis; format: functional, cell-based; in short: as §4
[12] = system: BV-2; assay: Antineuroinflammatory activity in […] cells assessed as inhibition of LPS-induced IL-1beta production treated 30 mins before LPS challenge measured after 24 hrs by ELISA; format: functional, cell-based; in short: as §3
[13] = system: BV-2; assay: Antineuroinflammatory activity in […] cells assessed as inhibition of LPS-induced COX2 expression at 5 to 20 uM after 6 hrs by Western blot analysis; format: functional, cell-based; in short: as §2
[14] = system: N2a; assay: Antineuroinflammatory activity in LPS-stimulated […] cells in conditioned media assessed as inhibition of Bax expression in […] cells treated 30 mins before LPS challenge measured at 5 to 20 uM after 24 hrs by Western blot analysis; format: functional, cell-based; in short: as §4
[15] = system: N2a; assay: Antineuroinflammatory activity in LPS-stimulated […] cells in conditioned media assessed as inhibition of DNA fragmentation in […] cells treated 30 mins before LPS challenge measured after 24 hrs by Gel electrophoresis; format: functional, cell-based
In short: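 BV-2 cells pretreated with 5, 10 or 20 µM for 30 min, then stimulated with LPS 100 ng/ml for 24 h. Conditioned media were applied to N2a cells for 24 h. Cells were scraped and pelleted at 7500 rpm for 5 min. DNA fragmentation was resolved by gel electrophoresis alongside vehicle CM and LPS-with-vehicle CM lanes.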

[16] = system: c-Jun N-terminal kinase, JNK (Mus musculus); assay: Inhibition of LPS-induced JNK kinase phosphorylation in mouse BV2 cells after 30 mins by Western blot analysis; conditions: BV-2

For `CCOC(=O)C1=C(C)NC(=O)NC1c1cc(Cl)ccc1O` (stereo not drawn), the inhibition [1] was “Active”.

With `O=c1cc(-c2ccccc2)oc2cc(O)cc(O)c12` the inhibition [2] was “Active”.

In the case of `CCOC(=O)C1=C(C)NC(=S)NC1c1cccc(Oc2ccccc2)c1` (stereo not drawn), the inhibition [3] is reported as “Active”, the inhibition [4] is reported as “Dose-dependent effect” and the inhibition [5] is reported as “Active”. The Activity [6] was “Non-toxic”, the inhibition [7] was “Dose-dependent effect” and the inhibition [8] was “Active”. For the same compound, the inhibition [9] was “Dose-dependent effect”, the inhibition [10] was “Active” and the Activity [11] was “Active”. The inhibition [12] was “Dose-dependent effect”, the inhibition at 10 µM ([2]; Mus musculus, BV-2, read-out: INH) was 51% and the inhibition [13] was “Active”. The inhibition [14] was “Active”, the inhibition [15] was “Active” and the inhibition [16] was “Dose-dependent effect”.

For `CCOC(=O)C1=C(C)NC(=O)NC1c1cccc(Oc2ccccc2)c1` (stereo not drawn), the inhibition [1] was “Active”.
